How the values were obtained:
[1] = Hydrolysis rate constant at pH 7.4 and 12.5 mM HEPES buffer; assay type: ADME
Outline: (§1)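 Spectrophotometric hydrolysis assay of model perhydrooxazines at 37 °C. Buffer strength was varied by mixing a stock of 0.25 M HEPES, phenol red (10 mg/100 mL) and KCl (μ = 0.20) with a matching stock that lacked HEPES. Substrate was added in DMSO (1:4 v/v) at a perhydrooxazine:buffer molar ratio of 0.1, with DMSO in the reference cell. The phenol red absorbance rise at 560 nm was read over 1 h. k came from the slope of ln(A∞ − At) vs time.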

[2] = Hydrolysis rate constant at pH 7.4 and 50 mM HEPES buffer; assay type: ADME; outline: as §1
[3] = Hydrolysis rate constant at pH 6.8 and 25 mM HEPES buffer; assay type: ADME; outline: as §1
[4] = Hydrolysis rate constant at pH 7 and 25 mM HEPES buffer; assay type: ADME; outline: as §1
[5] = Hydrolysis rate constant at pH 7.8 and 25 mM HEPES buffer; assay type: ADME; outline: as §1
[6] = Hydrolysis rate constant at pH 7.4 and 25 mM HEPES buffer; assay type: ADME; outline: as §1
L1210 [7] = assay: In vivo antitumor activity against intraperitoneal murine wild type L1210 Leukemia cells at 510 umol/kg; assay type: functional, Mus musculus
P388 [8] = assay: In vitro antitumor activity against cyclophosphamide-resistant P388/CP cells; assay type: functional, Mus musculus
Outline: (§2)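 Clonogenic survival assay in wild-type or cyclophosphamide-resistant L1210 and P388 cells with 1-h drug exposure. LC99 is the concentration that lowers colony formation to 1% of control. It comes from linear regression of log surviving fraction vs concentration over the linear portion, using at least three determinations. Standard errors are within ±10%.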

L1210 [9] = assay: Ratio of resistance factor LC99 […] to that of LC99 […]; assay type: functional, Mus musculus
Outline: (§3)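 Resistance factor is LC99 in the cyclophosphamide-resistant line divided by LC99 in the wild-type line. Each LC99 is from a clonogenic assay with 1-h drug exposure: the concentration that reduces colonies to 1% of control, by linear regression of log survival vs concentration from at least three determinations.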

L1210 [10] = assay: In vivo antitumor activity against intraperitoneal murine wild type L1210 Leukemia cells at 340 umol/kg; assay type: functional, Mus musculus
L1210 [11] = assay: In vitro antitumor activity against wild-type L1210/0 cells; assay type: functional, Mus musculus; outline: as §2
P388 [12] = assay: In vitro antitumor activity against wild-type P388/0 cells; assay type: functional, Mus musculus; outline: as §2
L1210 [13] = assay: In vitro antitumor activity against cyclophosphamide-resistant L1210/CP cells; assay type: functional, Mus musculus; outline: as §2
P388 [14] = assay: Ratio of resistance factor LC99 […] to that of LC99 […]; assay type: functional, Mus musculus; outline: as §3
L1210 [15] = assay: In vivo antitumor activity against intraperitoneal murine wild type L1210 Leukemia cells at 170 umol/kg; assay type: functional, Mus musculus

**Q.** For C[C@@H]1CC(C)(C)N[C@H](CCc2ccccc2)O1, which khydr [1] is on record?
**A.** 0.0086 min⁻¹

**Q.** And the khydr [2]?
**A.** 0.0095 min⁻¹

**Q.** What about the khydr [3] of the same molecule?
**A.** 0.0042 min⁻¹

**Q.** And the khydr [4]?
**A.** 0.0065 min⁻¹

**Q.** What about the khydr [5] of the same molecule?
**A.** 0.0082 min⁻¹

**Q.** What about the khydr [6] of the same molecule?
**A.** 0.0094 min⁻¹

**Q.** For CC[C@H]1NC(C)(C)C[C@@H](C)O1, which khydr [1] is on record?
**A.** 0.0088 min⁻¹

**Q.** What about the khydr [2] of the same molecule?
**A.** 0.0086 min⁻¹

**Q.** What about the khydr [6] of the same molecule?
**A.** 0.0085 min⁻¹

**Q.** For CC1CC(C)(C)NC(CC(OP(=O)(N(CCCl)CCCl)N(CCCl)CCCl)c2ccccc2)O1 (stereo unspecified), which T/C (L1210 [7]) is on record?
**A.** 170%

**Q.** What about the LC99 (P388 [8]) of the same molecule?
**A.** 2 µM

**Q.** And the RF (L1210 [9])?
**A.** 1.5

**Q.** And the T/C (L1210 [10])?
**A.** 150%

**Q.** And the LC99 (L1210 [11])?
**A.** 2 µM

**Q.** And the LC99 (P388 [12])?
**A.** 2 µM

**Q.** What about the LC99 (L1210 [13]) of the same molecule?
**A.** 3 µM

**Q.** What about the RF (P388 [14]) of the same molecule?
**A.** 1

**Q.** And the T/C (L1210 [15])?
**A.** 125%

**Q.** For CC1CC(C)(C)NC(CC(OP(=O)(N(CCCl)CCCl)N2CCOCC2)c2ccccc2)O1 (stereo unspecified), which T/C (L1210 [7]) is on record?
**A.** 111%

**Q.** And the LC99 (P388 [8])?
**A.** 22 µM

**Q.** What about the RF (L1210 [9]) of the same molecule?
**A.** 1.4

**Q.** What about the T/C (L1210 [10]) of the same molecule?
**A.** 100%

**Q.** What about the LC99 (L1210 [11]) of the same molecule?
**A.** 28 µM

**Q.** What about the LC99 (P388 [12]) of the same molecule?
**A.** 16 µM

**Q.** What about the LC99 (L1210 [13]) of the same molecule?
**A.** 38 µM

**Q.** What about the RF (P388 [14]) of the same molecule?
**A.** 1.4

**Q.** What about the T/C (L1210 [15]) of the same molecule?
**A.** 100%

**Q.** For CCN(CC)P(=O)(OCCC1NC(C)(C)CC(C)O1)N(CC)CC (stereo unspecified), which LC99 (P388 [8]) is on record?
**A.** >200 µM

**Q.** And the LC99 (L1210 [11])?
**A.** >200 µM

**Q.** What about the LC99 (P388 [12]) of the same molecule?
**A.** >200 µM

**Q.** What about the LC99 (L1210 [13]) of the same molecule?
**A.** >200 µM

**Q.** What does the source list for CC1CC(C)(C)NC(CCOP(=O)(N(CCCl)CCCl)N(CCCl)CCCl)O1 (stereo unspecified)?
**A.** LC99 (P388 [8]): 10 µM; RF (L1210 [9]): 2.7; LC99 (L1210 [11]): 7 µM; LC99 (P388 [12]): 5 µM; LC99 (L1210 [13]): 19 µM; RF (P388 [14]): 2

**Q.** Which results are given for CC1CC(C)(C)NC(CCOP(N)(=O)N(CCCl)CCCl)O1 (stereo unspecified)?
**A.** T/C (L1210 [7]): 167%; LC99 (P388 [8]): 92 µM; RF (L1210 [9]): 6.9; T/C (L1210 [10]): 144%; LC99 (L1210 [11]): 21 µM; LC99 (P388 [12]): 19 µM; LC99 (L1210 [13]): 145 µM; RF (P388 [14]): 4.8; T/C (L1210 [15]): 144%

**Q.** What does the source list for CC1CC(C)(C)NC(CCOP(=O)(N(CCCl)CCCl)N2CCOCC2)O1 (stereo unspecified)?
**A.** T/C (L1210 [7]): 113%; LC99 (P388 [8]): 117 µM; RF (L1210 [9]): 1.8; T/C (L1210 [10]): 113%; LC99 (L1210 [11]): 84 µM; LC99 (P388 [12]): 56 µM; LC99 (L1210 [13]): 150 µM; RF (P388 [14]): 2.1

**Q.** Which LC99 (P388 [8]) does the source give for CC1CC(C)(C)NC(CC(OP(N)(=O)N(CCCl)CCCl)c2ccccc2)O1 (stereo unspecified) here?
**A.** 10 µM

**Q.** What about the RF (L1210 [9]) of the same molecule?
**A.** 1.1

**Q.** What about the T/C (L1210 [10]) of the same molecule?
**A.** 125%

**Q.** And the LC99 (L1210 [11])?
**A.** 13 µM

**Q.** And the LC99 (P388 [12])?
**A.** 7 µM

**Q.** What about the LC99 (L1210 [13]) of the same molecule?
**A.** 14 µM

**Q.** And the RF (P388 [14])?
**A.** 1.4

**Q.** And the T/C (L1210 [15])?
**A.** 125%

**Q.** With CCN(CC)P(N)(=O)OC(CC1NC(C)(C)CC(C)O1)c1ccccc1 (stereo unspecified) as the molecule, how does the LC99 (P388 [8]) read?
**A.** >200 µM

**Q.** And the LC99 (L1210 [11])?
**A.** >200 µM

**Q.** And the LC99 (P388 [12])?
**A.** >200 µM

**Q.** And the LC99 (L1210 [13])?
**A.** >200 µM
